Test results as given in ChEMBL document CHEMBL4371064, “Erythrofordins D and E, two new cassaine-type diterpenes from Erythrophleum suaveolens” (2019).

Legend:
Type in all cases: functional
UO-31 = experiment: Growth inhibition of human UO31 cells incubated for 48 hrs by sulforhodamine B assay; settings: UO-31, 48 h
Summary of the method: (§1)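 Tested in the NCI 60-human-tumour-cell-line screen using the five-dose format. GI₅₀ was derived from each cell line's dose-response. TGI and LC₅₀ were derived from the same dose-response data.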

RXF 393 = experiment: Growth inhibition of human RXF393 cells incubated for 48 hrs by sulforhodamine B assay; settings: RXF 393, 48 h
Summary of the method: (§2)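 Run in the NCI-60 human tumour cell line panel with dose-response testing. GI50 was determined for each cell line from its dose-response data.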

IGROV-1 = experiment: Growth inhibition of human IGROV1 cells incubated for 48 hrs by sulforhodamine B assay; settings: IGROV-1, 48 h; summary of the method: as §2
PC-3 = experiment: Growth inhibition of human PC3 cells incubated for 48 hrs by sulforhodamine B assay; settings: PC-3, 48 h; summary of the method: as §2
LOX IMVI = experiment: Growth inhibition of human LOXIMVI cells incubated for 48 hrs by sulforhodamine B assay; summary of the method: as §2
COLO 205 = experiment: Growth inhibition of human COLO205 cells incubated for 48 hrs by sulforhodamine B assay; settings: COLO 205, 48 h; summary of the method: as §2
OVCAR-5 = experiment: Growth inhibition of human OVCAR5 cells incubated for 48 hrs by sulforhodamine B assay; settings: OVCAR-5, 48 h; summary of the method: as §2
SN12C = experiment: Growth inhibition of human SN12C cells incubated for 48 hrs by sulforhodamine B assay; summary of the method: as §2
NCI/ADR-RES = experiment: Growth inhibition of human NCI/ADR-RES cells incubated for 48 hrs by sulforhodamine B assay; summary of the method: as §2
UACC-62 = experiment: Growth inhibition of human UACC62 cells incubated for 48 hrs by sulforhodamine B assay; settings: UACC-62, 48 h; summary of the method: as §1
KM12 = experiment: Growth inhibition of human KM12 cells incubated for 48 hrs by sulforhodamine B assay; settings: KM12, 48 h; summary of the method: as §2
Malme-3M = experiment: Growth inhibition of human MALME-3M cells incubated for 48 hrs by sulforhodamine B assay; summary of the method: as §2
M14 = experiment: Growth inhibition of human M14 cells incubated for 48 hrs by sulforhodamine B assay; settings: M14, 48 h; summary of the method: as §2
Hs-578T = experiment: Growth inhibition of human Hs578T cells incubated for 48 hrs by sulforhodamine B assay; summary of the method: as §2
MCF7 = experiment: Growth inhibition of human MCF7 cells incubated for 48 hrs by sulforhodamine B assay; settings: MCF7, 48 h; summary of the method: as §2
RPMI-8226 = experiment: Growth inhibition of human RPMI8226 cells incubated for 48 hrs by sulforhodamine B assay; settings: RPMI-8226, 48 h; summary of the method: as §2
MDA-MB-468 = experiment: Growth inhibition of human MDA-MB-468 cells incubated for 48 hrs by sulforhodamine B assay; settings: MDA-MB-468, 48 h; summary of the method: as §2
K562 = experiment: Growth inhibition of human K562 cells incubated for 48 hrs by sulforhodamine B assay; settings: K562, 48 h; summary of the method: as §2
HOP-92 = experiment: Growth inhibition of human HOP92 cells incubated for 48 hrs by sulforhodamine B assay; settings: HOP-92, 48 h; summary of the method: as §2
OVCAR-3 = experiment: Growth inhibition of human OVCAR3 cells incubated for 48 hrs by sulforhodamine B assay; settings: OVCAR-3, 48 h; summary of the method: as §2
SF-539 = experiment: Growth inhibition of human SF539 cells incubated for 48 hrs by sulforhodamine B assay; settings: SF-539, 48 h; summary of the method: as §2
CAKI-1 = experiment: Growth inhibition of human Caki1 cells incubated for 48 hrs by sulforhodamine B assay; settings: CAKI-1, 48 h; summary of the method: as §2
SK-MEL-28 = experiment: Growth inhibition of human SK-MEL-28 cells incubated for 48 hrs by sulforhodamine B assay; settings: SK-MEL-28, 48 h; summary of the method: as §2
MDA-MB-435 = experiment: Growth inhibition of human MDA-MB-435 cells incubated for 48 hrs by sulforhodamine B assay; settings: MDA-MB-435, 48 h; summary of the method: as §2
SNB-75 = experiment: Growth inhibition of human SNB75 cells incubated for 48 hrs by sulforhodamine B assay; settings: SNB-75, 48 h; summary of the method: as §2
TK-10 = experiment: Growth inhibition of human TK10 cells incubated for 48 hrs by sulforhodamine B assay; settings: TK-10, 48 h; summary of the method: as §1
SK-MEL-5 = experiment: Growth inhibition of human SK-MEL-5 cells incubated for 48 hrs by sulforhodamine B assay; settings: SK-MEL-5, 48 h; summary of the method: as §2
NCI-H522 = experiment: Growth inhibition of human NCI-H522 cells incubated for 48 hrs by sulforhodamine B assay; settings: NCI-H522, 48 h; summary of the method: as §2
HCT-116 = experiment: Growth inhibition of human HCT116 cells incubated for 48 hrs by sulforhodamine B assay; settings: HCT-116, 48 h; summary of the method: as §2
NCI-H322M = experiment: Growth inhibition of human NCI-H322M cells incubated for 48 hrs by sulforhodamine B assay; summary of the method: as §2
U-251 = experiment: Growth inhibition of human U251 cells incubated for 48 hrs by sulforhodamine B assay; settings: U-251, 48 h; summary of the method: as §1
[1] = read-out: pLC50 (the source's name) (converted)

COC(=O)/C=C1\CC[C@H]2[C@@H](CC(=O)[C@H]3C(C)(C)[C@@H](O)CC[C@]23C)[C@H]1C
GI50 (UO-31): 1.05 µM
LC50 (UO-31): 16.2 µM
TGI (UO-31; read-out: pTGI (converted)): 5.01 µM
GI50 (RXF 393): 0.933 µM
CC50 (RXF 393; [1]): > 34.7 µM
TGI (RXF 393; read-out: pTGI (converted)): 3.31 µM
GI50 (IGROV-1): 3.8 µM
LC50 (IGROV-1): > 34.7 µM
TGI (IGROV-1; read-out: pTGI (converted)): 22.4 µM
GI50 (PC-3): 3.16 µM
CC50 (PC-3; [1]): > 34.7 µM
TGI (PC-3; read-out: pTGI (converted)): 15.8 µM
GI50 (LOX IMVI): 2 µM
LC50 (LOX IMVI): > 34.7 µM
TGI (LOX IMVI; read-out: pTGI (converted)): 9.55 µM
GI50 (COLO 205): 10.5 µM
LC50 (COLO 205): > 34.7 µM
TGI (COLO 205; read-out: pTGI (converted)): > 34.7 µM
GI50 (OVCAR-5): 5.89 µM
LC50 (OVCAR-5): > 34.7 µM
TGI (OVCAR-5; read-out: pTGI (converted)): 17.4 µM
GI50 (SN12C): 1.1 µM
LC50 (SN12C): > 34.7 µM
TGI (SN12C; read-out: pTGI (converted)): 5.89 µM
GI50 (NCI/ADR-RES): 1.2 µM
CC50 (NCI/ADR-RES; [1]): > 34.7 µM
TGI (NCI/ADR-RES; read-out: pTGI (converted)): 6.61 µM
GI50 (UACC-62): 5.62 µM
LC50 (UACC-62): > 34.7 µM
TGI (UACC-62; read-out: pTGI (converted)): 16.6 µM
GI50 (KM12): 11 µM
LC50 (concentration killing 50% of cells) (KM12): > 34.7 µM
TGI (KM12; read-out: pTGI): > 34.7 µM
GI50 (Malme-3M): 1.48 µM
LC50 (Malme-3M): 24.5 µM
TGI (Malme-3M; read-out: pTGI (converted)): 7.08 µM
GI50 (M14): 10 µM
LC50 (M14): > 34.7 µM
TGI (M14; read-out: pTGI (converted)): > 34.7 µM
GI50 (Hs-578T): 0.955 µM
LC50 (Hs-578T): > 34.7 µM
TGI (Hs-578T; read-out: pTGI (converted)): 3.39 µM
GI50 (MCF7): 1.62 µM
CC50 (MCF7; [1]): > 34.7 µM
TGI (MCF7; read-out: pTGI): > 34.7 µM
GI50 (RPMI-8226): 8.91 µM
LC50 (RPMI-8226): > 34.7 µM
TGI (RPMI-8226; read-out: pTGI (converted)): > 34.7 µM
GI50 (MDA-MB-468): 10 µM
CC50 (MDA-MB-468; [1]): > 34.7 µM
TGI (MDA-MB-468; read-out: pTGI (converted)): > 34.7 µM
GI50 (K562): 5.13 µM
LC50 (K562): > 34.7 µM
TGI (K562; read-out: pTGI (converted)): 28.8 µM
GI50 (HOP-92): 5.75 µM
LC50 (HOP-92): > 34.7 µM
TGI (HOP-92; read-out: pTGI (converted)): 23.4 µM
GI50 (OVCAR-3): 1.32 µM
LC50 (OVCAR-3): 21.4 µM
TGI (OVCAR-3; read-out: pTGI (converted)): 4.9 µM
GI50 (SF-539): 1.35 µM
LC50 (SF-539): 16.2 µM
TGI (SF-539; read-out: pTGI (converted)): 5.5 µM
GI50 (CAKI-1): 1.38 µM
LC50 (CAKI-1): > 34.7 µM
TGI (CAKI-1; read-out: pTGI (converted)): 6.76 µM
GI50 (SK-MEL-28): 9.33 µM
LC50 (SK-MEL-28): > 34.7 µM
TGI (SK-MEL-28; read-out: pTGI (converted)): 33.1 µM
GI50 (MDA-MB-435): 8.51 µM
LC50 (MDA-MB-435): > 34.7 µM
TGI (MDA-MB-435; read-out: pTGI (converted)): > 34.7 µM
GI50 (SNB-75): 1.1 µM
LC50 (concentration killing 50% of cells) (SNB-75): 23.4 µM
TGI (SNB-75; read-out: pTGI (converted)): 6.46 µM
GI50 (TK-10): 1.48 µM
LC50 (lethal concentration killing 50% of cells) (TK-10): > 34.7 µM
TGI (TK-10; read-out: pTGI (converted)): 7.94 µM
GI50 (SK-MEL-5): 1.29 µM
LC50 (SK-MEL-5): 25.7 µM
TGI (SK-MEL-5; read-out: pTGI (converted)): 5.75 µM
GI50 (NCI-H522): 0.741 µM
LC50 (NCI-H522): 27.5 µM
TGI (NCI-H522; read-out: pTGI (converted)): 2.29 µM
GI50 (HCT-116): 1.41 µM
LC50 (HCT-116): > 34.7 µM
TGI (HCT-116; read-out: pTGI (converted)): 6.31 µM
GI50 (NCI-H322M): 1.35 µM
LC50 (NCI-H322M): > 34.7 µM
TGI (NCI-H322M; read-out: pTGI (converted)): 9.55 µM
GI50 (U-251): 1.7 µM
LC50 (U-251): 19.5 µM
TGI (U-251; read-out: pTGI (converted)): 6.76 µM
